Calls of active or inactive are those of the source. The rule behind the calls is not given here.
Key:
[1] = Plasma protein binding in human; type: ADME, cell-free; settings: read-out: PPB (converted)
[2] = Plasma protein binding in cynomolgus monkey; type: ADME, cell-free, Macaca fascicularis; settings: read-out: PPB (converted)
[3] = Plasma protein binding in beagle dog; type: ADME, cell-free, Canis lupus familiaris; settings: read-out: PPB (converted)
[4] = Plasma protein binding in Sprague-Dawley rat; type: ADME, cell-free; settings: read-out: PPB (converted)
[5] = Ratio of drug uptake in brain to plasma of Sprague-Dawley rat at 10 mg/kg, po; type: ADME, organism-based; design: dose 10 mg/kg, route oral; settings: read-out: BPR
How it was run: (§1)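 Crystalline sodium salt given orally at 10 mg/kg to fasted male Sprague Dawley rats. Liver and brain uptake were measured and reported as the mean tissue-to-plasma ratio.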

[6] = Ratio of drug uptake in liver to plasma of Sprague-Dawley rat at 10 mg/kg, po; type: ADME, organism-based; design: dose 10 mg/kg, route oral; how it was run: as §1
[7] = Volume of distribution at steady state in beagle dog; type: ADME, organism-based, Canis lupus familiaris; settings: in vivo, read-out: Vdss
How it was run: (§2)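 The compound was given as a crystalline sodium salt. Pharmacokinetics were studied in Sprague Dawley rats, Cynomolgus monkeys and Beagle dogs after oral (PO) and IV dosing. Oral exposure was read as AUC, and the oral dose was 3 mpk in monkeys and dogs. Volume of distribution was taken at steady state.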

[8] = Volume of distribution at steady state in cynomolgus monkey; type: ADME, organism-based, Macaca fascicularis; settings: in vivo, read-out: Vdss; how it was run: as §2
[9] = Volume of distribution at steady state in Sprague-Dawley rat; type: ADME, organism-based; settings: in vivo, read-out: Vdss; how it was run: as §2
[10] = Clearance in beagle dog; type: ADME, organism-based, Canis lupus familiaris; settings: in vivo
[11] = Half life in iv dosed beagle dog; type: ADME, organism-based, Canis lupus familiaris; settings: in vivo
[12] = Oral bioavailability in beagle dog at 3 mg/kg; type: ADME, organism-based, Canis lupus familiaris; settings: in vivo; how it was run: as §2
[13] = AUC in beagle dog at 3 mg/kg, po; type: ADME, organism-based, Canis lupus familiaris; design: dose 3 mg/kg, route oral; settings: plasma
How it was run: (§3)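 Given orally as crystalline sodium salt; plasma AUC determined in Sprague Dawley rats (10 mpk), Cynomolgus monkeys (3 mpk) or Beagle dogs (3 mpk).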

[14] = Clearance in cynomolgus monkey; type: ADME, organism-based, Macaca fascicularis; settings: in vivo
[15] = Half life in iv dosed cynomolgus monkey; type: ADME, organism-based, Macaca fascicularis; settings: in vivo
[16] = Oral bioavailability in cynomolgus monkey at 3 mg/kg; type: ADME, organism-based, Macaca fascicularis; settings: in vivo; how it was run: as §2
[17] = AUC in cynomolgus monkey at 3 mg/kg, po; type: ADME, organism-based, Macaca fascicularis; design: dose 3 mg/kg, route oral; settings: plasma; how it was run: as §3
[18] = Half life in iv dosed Sprague-Dawley rat; type: ADME, organism-based; settings: in vivo
[19] = Oral bioavailability in Sprague-Dawley rat at 10 mg/kg; type: ADME, organism-based; settings: in vivo
[20] = Clearance in Sprague-Dawley rat; type: ADME, organism-based; settings: in vivo
[21] = AUC in Sprague-Dawley rat at 10 mg/kg, po; type: ADME, organism-based; design: dose 10 mg/kg, route oral; settings: plasma; how it was run: as §3
Hepatitis C virus = test: Antiviral activity against HCV Con1 in eplicon cells after 3 days by RT-PCR analysis; type: functional, organism-based, Hepacivirus hominis; settings: isolate Con1, 72 h
How it was run: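 HCV 1b-Con1 replicon cells seeded at 5000 cells/well one day before treatment; inhibitor in DMSO added as 10 serial twofold dilutions in duplicate (final 0.5% DMSO, 5% FBS). Harvested 3 days post dosing; replicon RNA quantified by real-time RT-PCR (Taqman), GAPDH RNA as endogenous control; EC50 calculated.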

[22] = Irreversible inhibition of HCV1b NS5B delta21 polymerase by radiolabeled nucleotide incorporation assay; design: species or system Hepatitis C virus subtype 1b
Enterovirus C = test: Inhibition of Poliovirus RNA-dependent RNA polymerase
[23] = system: Human immunodeficiency virus; test: Inhibition of HIV RNA-dependent DNA polymerase
Hepacivirus hominis [24] = test: Inhibition of HCV NS3 helicase
Hepacivirus hominis [25] = test: Inhibition of HCV NS3 protease

Molecule `Cc1cc2c(-c3ccc[nH]c3=O)c(C(=O)[O-])n(Cc3cc4ccccc4nc3Cl)c2cc1F.[Na+]` has a fraction unbound [1] of 0.003, a fraction unbound [2] of 0.005 and a fraction unbound [3] of 0.004. The fraction unbound [4] was 0.002, the Kp [5] was less than 0.01 and the Kp [6] was 0.4. The Vd [7] was 1.7 L/kg, the Vd [8] was 1.2 L/kg and the Vd [9] was 0.3 L/kg. It also gave a clearance [10] of 13 mL/min/kg, a half-life [11] of 2 h and a bioavailability [12] of 38%. For the same molecule, the AUC [13] was 3.2 µM·h, the clearance [14] was 3.5 mL/min/kg and the half-life [15] was 5 h. The bioavailability [16] was 38%, the AUC [17] was 11.5 µM·h and the half-life [18] was 7 h. It also gave a bioavailability [19] of 14%, a clearance [20] of 1.5 mL/min/kg and an AUC [21] of 35 µM·h.
In the case of `Cc1cc2c(-c3ccc[nH]c3=O)c(C(=O)O)n(Cc3cnc4ccccc4c3Cl)c2cc1F`, the EC50 (Hepatitis C virus) is reported as 20 nM and the IC50 [22] is reported as 6 nM.
Work on `Cc1ccc2nc(Cl)c(Cn3c(C(=O)O)c(-c4ccc[nH]c4=O)c4cc(C)c(F)cc43)cc2c1` yielded an EC50 (Hepatitis C virus) of 25 nM and an IC50 [22] of 20 nM.
In the case of `Cc1cc2c(-c3ccc[nH]c3=O)c(C(=O)O)n(Cc3cc4ccccc4nc3Cl)c2cc1F`, the inhibition (Enterovirus C) is reported as “inactive”, the inhibition [23] is reported as “inactive” and the inhibition (Hepacivirus hominis [24]) is reported as “inactive”. For the same molecule, the inhibition (Hepacivirus hominis [25]) was “inactive”.
In the case of `COc1ccc2cc(Cn3c(C(=O)O)c(-c4ccc[nH]c4=O)c4cc(C)c(F)cc43)c(Cl)nc2c1`, the EC50 (Hepatitis C virus) is reported as 10 nM and the IC50 [22] is reported as 6 nM.
Molecule `Cc1cc2c(-c3ccc[nH]c3=O)c(C(=O)O)n(Cc3cc(F)cnc3Cl)c2cc1F` has an EC50 (Hepatitis C virus) of 1000 nM and an IC50 [22] of 12 nM.
